{
  "source": "ChEMBL document CHEMBL4732120",
  "about": "“Discovery of novel PARP/PI3K dual inhibitors with high efficiency against BRCA-proficient triple negative breast cancer” (Eur J Med Chem, 2021)",
  "key": {"[1]": {"target": "Poly [ADP-ribose] polymerase 1 (Homo sapiens, UniProt P09874)", "test": "Inhibition of PARP1 (unknown origin)", "outline": "(§1)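 PARP-1 and PI3Kα enzyme inhibition. IC50 taken from dose-response curves and given as mean ± SD of three independent experiments.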"}, "[2]": {"target": "Phosphatidylinositol 4,5-bisphosphate 3-kinase catalytic subunit alpha isoform (Homo sapiens, UniProt P42336)", "sequence (P42336 whole entry, canonical isoform)": "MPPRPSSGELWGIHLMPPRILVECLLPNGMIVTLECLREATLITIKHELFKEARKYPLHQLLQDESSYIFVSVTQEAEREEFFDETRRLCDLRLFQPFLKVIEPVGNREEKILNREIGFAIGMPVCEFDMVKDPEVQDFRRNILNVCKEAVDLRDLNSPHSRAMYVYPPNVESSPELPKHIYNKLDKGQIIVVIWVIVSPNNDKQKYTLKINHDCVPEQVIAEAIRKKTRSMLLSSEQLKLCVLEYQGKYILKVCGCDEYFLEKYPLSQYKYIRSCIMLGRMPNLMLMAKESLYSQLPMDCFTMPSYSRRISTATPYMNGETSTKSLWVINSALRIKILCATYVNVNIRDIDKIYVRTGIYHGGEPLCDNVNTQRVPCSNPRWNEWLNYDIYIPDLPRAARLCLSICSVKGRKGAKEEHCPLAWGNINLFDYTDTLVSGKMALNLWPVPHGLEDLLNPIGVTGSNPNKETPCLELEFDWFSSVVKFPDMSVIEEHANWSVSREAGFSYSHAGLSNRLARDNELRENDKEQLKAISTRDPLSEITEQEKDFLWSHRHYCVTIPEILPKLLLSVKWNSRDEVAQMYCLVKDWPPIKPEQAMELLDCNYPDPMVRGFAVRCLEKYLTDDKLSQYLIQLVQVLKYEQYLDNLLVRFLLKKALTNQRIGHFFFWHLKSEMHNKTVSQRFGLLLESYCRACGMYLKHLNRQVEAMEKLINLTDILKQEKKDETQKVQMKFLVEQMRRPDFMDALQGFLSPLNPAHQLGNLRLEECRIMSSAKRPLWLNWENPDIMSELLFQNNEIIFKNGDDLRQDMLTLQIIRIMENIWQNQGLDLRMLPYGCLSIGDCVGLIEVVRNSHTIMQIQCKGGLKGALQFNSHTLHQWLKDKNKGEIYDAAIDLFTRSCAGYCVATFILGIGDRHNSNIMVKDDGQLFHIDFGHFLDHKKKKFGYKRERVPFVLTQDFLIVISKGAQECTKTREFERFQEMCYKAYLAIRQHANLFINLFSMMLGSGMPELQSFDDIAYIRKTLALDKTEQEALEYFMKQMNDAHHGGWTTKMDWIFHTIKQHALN", "test": "Inhibition of PI3Kalpha (unknown origin)", "outline": "as §1"}, "MDA-MB-468 [3]": {"test_system": "MDA-MB-468", "test": "Induction of apoptosis in human MDA-MB-468 cells assessed as viable cells at 1 uM measured after 72 hrs by Annexin V-FITC/propidium iodide staining based flow cytometry (reference value: 95.2%)", "format": "functional", "details": "read-out: Activity"}, "MDA-MB-468 [4]": {"test_system": "MDA-MB-468", "test": "Induction of apoptosis in human MDA-MB-468 cells assessed as early apoptotic cells at 1 uM measured after 72 hrs by Annexin V-FITC/propidium iodide staining based flow cytometry (reference value: 3.88%)", "format": "functional"}, "MDA-MB-468 [5]": {"test_system": "MDA-MB-468", "test": "Induction of apoptosis in human MDA-MB-468 cells assessed as late apoptotic cells at 1 uM measured after 72 hrs by Annexin V-FITC/propidium iodide staining based flow cytometry (reference value: 0.78%)", "format": "functional"}, "[6]": {"test": "Elimination rate constant in monkey liver microsomes measured after 1 hr", "format": "ADME, Macaca mulatta, Microsome", "details": "rhesus monkey", "outline": "(§2)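 Compound incubated 1 h with mouse, rat, dog, monkey or human liver microsomes. Derived values were the elimination rate constant k, the elimination half-life T1/2 and the intrinsic clearance CLint.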"}, "[7]": {"test": "Elimination rate constant in rat liver microsomes measured after 1 hr", "format": "ADME, Microsome", "outline": "as §2"}, "[8]": {"test": "Elimination rate constant in mouse liver microsomes measured after 1 hr", "format": "ADME, Microsome", "outline": "as §2"}, "[9]": {"test": "Elimination half life in human liver microsomes measured after 1 hr", "format": "ADME, Microsome", "details": "read-out: beta t1/2", "outline": "as §2"}, "[10]": {"test": "Elimination half life in monkey liver microsomes measured after 1 hr", "format": "ADME, Macaca mulatta, Microsome", "details": "rhesus monkey, read-out: beta t1/2", "outline": "as §2"}, "[11]": {"test": "Elimination half life in rat liver microsomes measured after 1 hr", "format": "ADME, Microsome", "details": "read-out: beta t1/2", "outline": "as §2"}, "[12]": {"test": "Intrinsic clearance in human liver microsomes measured after 1 hr", "format": "ADME, Microsome", "details": "read-out: CLH", "outline": "as §2"}, "[13]": {"test": "Intrinsic clearance in monkey liver microsomes measured after 1 hr", "format": "ADME, Macaca mulatta, Microsome", "details": "rhesus monkey, read-out: CLH", "outline": "as §2"}, "[14]": {"test": "Intrinsic clearance in rat liver microsomes measured after 1 hr", "format": "ADME, Microsome", "details": "read-out: CLH", "outline": "as §2"}, "[15]": {"test": "Intrinsic clearance in mouse liver microsomes measured after 1 hr", "format": "ADME, Microsome", "details": "read-out: CLH", "outline": "as §2"}, "[16]": {"test": "Apparent permeability across basolateral to apical side in human Caco2 cells assessed as drug recovery at 5 uM measured after 120 mins", "format": "ADME, cell-based", "details": "Caco-2, read-out: Drug recovery", "outline": "(§3)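 Bidirectional permeability run, apical-to-basolateral and basolateral-to-apical. Test compound at 5 µM, incubated 120 min. Papp (10^-6 cm/s), recovery (%) and efflux ratio reported as the mean of two experiments.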"}, "[17]": {"test": "Apparent permeability across apical to basolateral side in human Caco2 cells at 5 uM measured after 120 mins", "format": "ADME, cell-based", "details": "Caco-2", "outline": "as §3"}, "[18]": {"test": "Apparent permeability across basolateral to apical side in human Caco2 cells at 5 uM measured after 120 mins", "format": "ADME, cell-based", "details": "Caco-2", "outline": "as §3"}, "[19]": {"test": "Toxicity in Sprague-Dawley rat assessed as change in body weight at 1000 mg/kg, po administered as single dose measured during adaptation period (reference value: 258 +/- 13 g)", "format": "organism-based", "details": "in vivo"}, "[20]": {"test": "Toxicity in Sprague-Dawley rat assessed as change in body weight at 1000 mg/kg, po administered as single dose measured on day 4 (reference value: 280 +/- 12 g)", "format": "organism-based", "details": "in vivo, 96 h, time 4 day"}, "[21]": {"test": "Toxicity in Sprague-Dawley rat administered as single oral dose", "details": "in vivo", "outline": "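Sprague-Dawley rats, n = 6 (3 male, 3 female), given a single oral dose of 1000 mg/kg. Deaths and body-weight change were recorded to estimate the maximum tolerated dose.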"}, "[22]": {"target": "Voltage-gated inwardly rectifying potassium channel KCNH2 (Homo sapiens, UniProt Q12809)", "sequence (Q12809 whole entry)": "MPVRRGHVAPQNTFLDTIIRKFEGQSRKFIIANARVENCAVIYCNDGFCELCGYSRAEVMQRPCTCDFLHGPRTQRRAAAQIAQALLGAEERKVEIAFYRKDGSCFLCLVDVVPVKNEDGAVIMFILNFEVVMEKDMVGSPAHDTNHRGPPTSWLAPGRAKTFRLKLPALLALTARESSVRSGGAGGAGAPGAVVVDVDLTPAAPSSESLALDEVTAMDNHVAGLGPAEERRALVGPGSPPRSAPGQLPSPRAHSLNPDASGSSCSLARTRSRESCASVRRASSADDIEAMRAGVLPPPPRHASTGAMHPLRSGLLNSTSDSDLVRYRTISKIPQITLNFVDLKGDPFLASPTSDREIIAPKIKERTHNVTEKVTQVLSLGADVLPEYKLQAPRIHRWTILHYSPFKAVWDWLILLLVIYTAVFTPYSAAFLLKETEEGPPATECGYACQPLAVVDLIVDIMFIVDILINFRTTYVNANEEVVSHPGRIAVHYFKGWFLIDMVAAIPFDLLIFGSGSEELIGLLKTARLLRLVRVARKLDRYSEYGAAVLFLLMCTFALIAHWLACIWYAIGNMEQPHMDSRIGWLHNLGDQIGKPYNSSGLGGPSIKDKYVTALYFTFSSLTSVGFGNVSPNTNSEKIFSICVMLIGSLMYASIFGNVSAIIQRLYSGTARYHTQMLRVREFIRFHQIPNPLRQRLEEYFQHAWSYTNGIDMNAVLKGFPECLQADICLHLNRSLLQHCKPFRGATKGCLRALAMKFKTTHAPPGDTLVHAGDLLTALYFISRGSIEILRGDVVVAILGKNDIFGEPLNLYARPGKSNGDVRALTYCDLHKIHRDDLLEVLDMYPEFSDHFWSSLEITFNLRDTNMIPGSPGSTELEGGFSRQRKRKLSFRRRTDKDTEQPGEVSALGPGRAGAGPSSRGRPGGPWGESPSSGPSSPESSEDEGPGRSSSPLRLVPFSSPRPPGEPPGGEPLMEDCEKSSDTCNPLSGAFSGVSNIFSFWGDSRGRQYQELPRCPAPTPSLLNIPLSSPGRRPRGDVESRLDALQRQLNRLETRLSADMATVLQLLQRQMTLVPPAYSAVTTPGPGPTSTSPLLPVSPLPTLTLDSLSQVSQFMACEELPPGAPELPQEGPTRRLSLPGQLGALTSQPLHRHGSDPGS", "test": "Inhibition of human ERG"}, "[23]": {"test": "Toxicity in […] cells xenografted BALB/c mouse assessed as mortality at 50 mg/kg, ip administered every two days for 34 days", "format": "organism-based", "details": "in vivo, 816 h, time 34 day"}, "[24]": {"target": "Phosphatidylinositol 4,5-bisphosphate 3-kinase catalytic subunit gamma isoform (Homo sapiens, UniProt P48736)", "sequence (P48736 whole entry, canonical isoform)": "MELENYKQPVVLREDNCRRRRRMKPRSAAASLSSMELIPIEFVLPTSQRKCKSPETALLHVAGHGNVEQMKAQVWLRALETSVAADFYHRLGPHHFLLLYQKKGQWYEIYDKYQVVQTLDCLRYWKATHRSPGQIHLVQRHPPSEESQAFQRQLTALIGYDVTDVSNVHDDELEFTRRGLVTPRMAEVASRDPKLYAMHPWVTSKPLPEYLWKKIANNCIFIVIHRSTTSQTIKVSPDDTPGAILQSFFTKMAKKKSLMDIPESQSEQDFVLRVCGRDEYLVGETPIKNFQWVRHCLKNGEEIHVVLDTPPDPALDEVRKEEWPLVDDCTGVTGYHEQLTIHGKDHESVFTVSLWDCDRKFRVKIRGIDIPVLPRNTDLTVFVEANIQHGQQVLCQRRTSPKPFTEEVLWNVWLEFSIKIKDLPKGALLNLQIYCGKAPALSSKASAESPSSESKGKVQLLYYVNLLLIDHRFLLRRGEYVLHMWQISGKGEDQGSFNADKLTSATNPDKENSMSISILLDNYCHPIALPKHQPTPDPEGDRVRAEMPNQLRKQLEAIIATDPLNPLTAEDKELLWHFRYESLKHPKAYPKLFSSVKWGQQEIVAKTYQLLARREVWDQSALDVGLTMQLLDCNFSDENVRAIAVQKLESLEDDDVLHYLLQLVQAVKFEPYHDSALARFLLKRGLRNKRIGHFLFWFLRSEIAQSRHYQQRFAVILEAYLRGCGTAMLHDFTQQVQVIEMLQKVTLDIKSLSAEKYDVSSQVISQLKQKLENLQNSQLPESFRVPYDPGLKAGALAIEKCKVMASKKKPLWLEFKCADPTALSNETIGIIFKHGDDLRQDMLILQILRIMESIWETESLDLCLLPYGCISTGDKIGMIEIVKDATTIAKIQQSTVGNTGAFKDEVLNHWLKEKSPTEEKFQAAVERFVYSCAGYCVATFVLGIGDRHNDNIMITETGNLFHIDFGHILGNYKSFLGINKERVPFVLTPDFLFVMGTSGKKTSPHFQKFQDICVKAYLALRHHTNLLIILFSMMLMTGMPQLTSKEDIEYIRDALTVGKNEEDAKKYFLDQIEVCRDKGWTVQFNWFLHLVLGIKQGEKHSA", "test": "Inhibition of PI3Kgamma (unknown origin)"}, "[25]": {"target": "T1, Phosphatidylinositol 4,5-bisphosphate 3-kinase catalytic subunit delta isoform (Homo sapiens, UniProt O00329)", "T1 sequence (O00329 whole entry)": "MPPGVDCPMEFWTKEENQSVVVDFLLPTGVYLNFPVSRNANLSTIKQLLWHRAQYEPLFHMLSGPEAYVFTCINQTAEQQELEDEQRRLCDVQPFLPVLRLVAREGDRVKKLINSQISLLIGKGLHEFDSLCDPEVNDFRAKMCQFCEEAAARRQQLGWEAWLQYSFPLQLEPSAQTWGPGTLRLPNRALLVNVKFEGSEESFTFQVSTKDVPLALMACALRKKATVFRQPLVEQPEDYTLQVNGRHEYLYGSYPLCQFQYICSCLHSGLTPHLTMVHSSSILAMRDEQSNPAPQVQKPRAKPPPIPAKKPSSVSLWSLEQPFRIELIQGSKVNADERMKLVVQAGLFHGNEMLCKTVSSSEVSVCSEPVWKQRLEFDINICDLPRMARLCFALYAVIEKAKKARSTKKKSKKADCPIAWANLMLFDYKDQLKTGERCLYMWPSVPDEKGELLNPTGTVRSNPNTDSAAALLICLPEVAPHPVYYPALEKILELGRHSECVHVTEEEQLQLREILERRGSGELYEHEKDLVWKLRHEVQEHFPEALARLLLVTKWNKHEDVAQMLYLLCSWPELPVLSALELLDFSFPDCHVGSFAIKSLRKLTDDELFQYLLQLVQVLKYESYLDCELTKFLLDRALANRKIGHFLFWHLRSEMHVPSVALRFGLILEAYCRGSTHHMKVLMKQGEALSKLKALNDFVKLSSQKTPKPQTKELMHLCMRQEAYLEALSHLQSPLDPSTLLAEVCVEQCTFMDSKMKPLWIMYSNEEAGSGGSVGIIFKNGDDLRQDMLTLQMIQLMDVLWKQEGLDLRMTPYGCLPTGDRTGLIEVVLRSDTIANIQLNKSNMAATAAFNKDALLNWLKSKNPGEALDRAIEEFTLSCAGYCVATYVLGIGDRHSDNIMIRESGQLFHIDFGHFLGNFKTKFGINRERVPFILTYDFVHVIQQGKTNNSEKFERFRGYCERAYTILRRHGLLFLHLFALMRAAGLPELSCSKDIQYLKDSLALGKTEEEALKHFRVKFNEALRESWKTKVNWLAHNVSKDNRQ", "test": "Inhibition of PI3Kdelta (unknown origin)"}, "[26]": {"target": "Phosphatidylinositol 4,5-bisphosphate 3-kinase catalytic subunit beta isoform (Homo sapiens, UniProt P42338)", "sequence (P42338 whole entry, canonical isoform)": "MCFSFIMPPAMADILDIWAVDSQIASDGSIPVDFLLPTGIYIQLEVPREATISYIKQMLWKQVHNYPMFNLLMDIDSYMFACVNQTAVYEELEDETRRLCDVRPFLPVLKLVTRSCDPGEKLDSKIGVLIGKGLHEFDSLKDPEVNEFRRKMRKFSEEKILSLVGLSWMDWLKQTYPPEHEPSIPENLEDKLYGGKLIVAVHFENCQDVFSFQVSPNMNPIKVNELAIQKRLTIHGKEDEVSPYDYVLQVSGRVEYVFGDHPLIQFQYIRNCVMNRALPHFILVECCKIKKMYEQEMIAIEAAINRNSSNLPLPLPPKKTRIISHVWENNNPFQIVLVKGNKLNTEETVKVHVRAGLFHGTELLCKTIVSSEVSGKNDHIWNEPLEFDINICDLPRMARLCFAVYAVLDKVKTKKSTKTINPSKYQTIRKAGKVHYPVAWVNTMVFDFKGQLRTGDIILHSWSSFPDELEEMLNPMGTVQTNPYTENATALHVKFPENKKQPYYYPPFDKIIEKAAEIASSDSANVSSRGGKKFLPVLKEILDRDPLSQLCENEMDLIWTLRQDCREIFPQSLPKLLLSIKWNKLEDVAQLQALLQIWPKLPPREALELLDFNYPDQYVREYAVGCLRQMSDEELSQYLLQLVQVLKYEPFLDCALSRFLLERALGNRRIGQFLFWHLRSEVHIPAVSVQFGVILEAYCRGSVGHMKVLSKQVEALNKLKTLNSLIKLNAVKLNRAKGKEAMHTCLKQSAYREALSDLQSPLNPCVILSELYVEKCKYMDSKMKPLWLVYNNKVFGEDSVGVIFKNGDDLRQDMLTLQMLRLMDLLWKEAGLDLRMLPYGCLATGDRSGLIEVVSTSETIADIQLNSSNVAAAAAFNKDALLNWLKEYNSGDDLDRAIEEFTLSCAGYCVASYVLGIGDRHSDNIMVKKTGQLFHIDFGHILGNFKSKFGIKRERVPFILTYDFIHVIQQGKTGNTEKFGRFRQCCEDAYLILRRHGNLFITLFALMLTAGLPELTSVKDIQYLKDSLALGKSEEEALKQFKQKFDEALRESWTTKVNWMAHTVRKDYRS", "test": "Inhibition of PI3Kbeta (unknown origin)"}, "[27]": {"target": "Poly [ADP-ribose] polymerase 2 (Homo sapiens, UniProt Q9UGN5)", "sequence (Q9UGN5 whole entry)": "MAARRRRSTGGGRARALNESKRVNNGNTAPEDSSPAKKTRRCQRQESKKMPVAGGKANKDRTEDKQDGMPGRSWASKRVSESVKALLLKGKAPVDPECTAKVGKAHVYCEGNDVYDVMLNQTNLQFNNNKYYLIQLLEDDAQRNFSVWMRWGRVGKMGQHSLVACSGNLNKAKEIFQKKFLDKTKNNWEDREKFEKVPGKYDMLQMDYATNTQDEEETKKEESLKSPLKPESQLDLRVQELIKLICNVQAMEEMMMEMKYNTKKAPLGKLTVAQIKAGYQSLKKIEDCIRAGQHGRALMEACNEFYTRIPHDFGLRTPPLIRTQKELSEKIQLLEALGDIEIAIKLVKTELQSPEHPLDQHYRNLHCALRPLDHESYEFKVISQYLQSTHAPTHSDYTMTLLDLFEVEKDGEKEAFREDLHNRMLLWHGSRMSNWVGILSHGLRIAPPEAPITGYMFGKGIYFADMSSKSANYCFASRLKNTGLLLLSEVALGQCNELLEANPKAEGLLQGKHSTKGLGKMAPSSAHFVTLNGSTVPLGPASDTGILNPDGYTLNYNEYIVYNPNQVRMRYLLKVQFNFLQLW", "test": "Inhibition of PARP2 (unknown origin)"}, "[28]": {"test": "Toxicity in MDA-MB-468 cells xenografted BALB/c mouse assessed as change in body weight at 50 mg/kg, ip administered every two days for 34 days measured at 2 days interval during compound dosing", "details": "in vivo, 816 h"}},
  "data": [
    {"smiles": "NC(=O)c1cccc2cc(C(=O)N3CCN(c4nc(-c5cnc(NC(=O)CN6CCOCC6)cc5C(F)(F)F)nc(N5CCOCC5)n4)CC3)oc12", "values": [
      {"measurement": "IC50", "setting": "[1]", "value": 0.0138, "unit": "µM"},
      {"measurement": "IC50", "setting": "[2]", "value": 0.064, "unit": "µM"},
      {"measurement": "viability at 1 µM", "setting": "MDA-MB-468 [3]", "value": 67.2, "unit": "%"},
      {"measurement": "Activity", "setting": "MDA-MB-468 [4]", "value": 15.8, "unit": "%"},
      {"measurement": "Activity", "setting": "MDA-MB-468 [5]", "value": 13.5, "unit": "%"},
      {"measurement": "k el at 1 h", "setting": "[6]", "value": 0.000255, "unit": "s⁻¹"},
      {"measurement": "k el at 1 h", "setting": "[7]", "value": 0.000275, "unit": "s⁻¹"},
      {"measurement": "k el at 1 h", "setting": "[8]", "value": 0.000663, "unit": "s⁻¹"},
      {"measurement": "half-life", "setting": "[9]", "value": 107, "unit": "min"},
      {"measurement": "half-life", "setting": "[10]", "value": 59.1, "unit": "min"},
      {"measurement": "half-life", "setting": "[11]", "value": 42.2, "unit": "min"},
      {"measurement": "microsomal CLint", "setting": "[12]", "value": 14.7, "unit": "µL/min/mg"},
      {"measurement": "microsomal CLint", "setting": "[13]", "value": 30.7, "unit": "µL/min/mg"},
      {"measurement": "microsomal CLint", "setting": "[14]", "value": 32.9, "unit": "µL/min/mg"},
      {"measurement": "microsomal CLint", "setting": "[15]", "value": 79.7, "unit": "µL/min/mg"},
      {"measurement": "recovery at 2 h, 5 µM", "setting": "[16]", "value": 99.9, "unit": "%"},
      {"measurement": "Papp A→B at 2 h, 5 µM", "setting": "[17]", "value": 84.2, "unit": "nm/s"},
      {"measurement": "Papp B→A at 2 h, 5 µM", "setting": "[18]", "value": 221, "unit": "nm/s"},
      {"measurement": "Activity", "setting": "[19]", "value": 256, "unit": "g"},
      {"measurement": "Activity", "setting": "[20]", "value": 272, "unit": "g"},
      {"measurement": "MTD", "setting": "[21]", "value": "> 1000", "unit": "mg/kg"},
      {"measurement": "IC50", "setting": "[22]", "value": 29.4, "unit": "µM"},
      {"measurement": "Activity", "setting": "[23]", "value": "Non-Toxic"},
      {"measurement": "IC50", "setting": "[24]", "value": 1.1, "unit": "µM"},
      {"measurement": "IC50", "setting": "[25]", "value": 0.197, "unit": "µM"},
      {"measurement": "IC50", "setting": "[26]", "value": 0.376, "unit": "µM"},
      {"measurement": "IC50", "setting": "[27]", "value": 0.0062, "unit": "µM"},
      {"measurement": "Activity", "setting": "[28]", "value": "Non-Toxic"}
    ]}
  ]
}
